Assay results: ChEMBL document CHEMBL4765449, “Synthesis, biological evaluation and toxicity of novel tetrandrine analogues” (Eur J Med Chem, 2020)
Activity calls are given as the source filed them.

How the values were obtained:
[1] = tested on: HepaRG; test: Cytotoxicity against human HepaRG cells assessed as reduction in cell viability at 10 uM measured after 24 hrs by Celltiter-blue cell viability assay; type: cell-based
How it was run: (§1)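 Differentiated HepaRG cells (Maintenance/Metabolism medium) exposed 24 h to 10 or 20 μM compound; viability by CellTiter-Blue, normalized to vehicle control. Means ± SEM of three independent experiments.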

[2] = tested on: HepaRG; test: Cytotoxicity against human HepaRG cells assessed as reduction in cell viability at 20 uM measured after 24 hrs by Celltiter-blue cell viability assay; type: cell-based; how it was run: as §1
[3] = tested on: CCRF-CEM; test: Antiproliferative activity against vincristine-resistant human CEM cells assessed as reduction in cell viability measured after 48 hrs by Celltiter-blue cell viability assay; type: functional, cell-based
How it was run: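 VCR-R CEM cells (RPMI 1640, 10% FCS), 0.02 × 10^6 per well, rested 4 h (metabolic activity at this point taken as zero value), then exposed to compounds for 48 h; CellTiter-Blue added 2 h before end, fluorescence at 590 nm. IC50 by nonlinear regression; single-concentration proliferation read at 10 μM.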

[4] = tested on: HepG2; test: Cytotoxicity against human HepG2 cells overexpressing EGFP-CYP3A4 assessed as reduction in cell viability at 15 uM measured after 24 hrs by propidium iodide staining based flow cytometry; type: functional
How it was run: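 HepG2 stably transfected (G418 0.5 mg/mL, four weeks; plasmid confirmed by PCR) with pcDNA3-CYP3A4-EGFP or empty vector, 0.1 × 10^6 per well, adhered overnight; 15 μM compound 24 h. Propidium iodide staining and flow cytometry; specific cell death relative to control. Three independent experiments.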

[5] = tested on: CEM; test: Inhibition of P-gp in vincristine-resistant human CEM cells at 0.1 to 1 uM using calcein-AM as substrate preincubated for 30 mins followed by compound washout and subsequent substrate addition measured after 60 mins by flow cytometric analysis; type: cell-based; settings: dose 0.1-1 µM
[6] = tested on: CCRF-CEM; test: Effect on P-gp expression in vincristine-resistant human CEM cells at 1 uM measured after 1.5 hrs by immunostaining based flow cytometry; type: functional, cell-based
How it was run: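 VCR-R CEM, 2 × 10^4 cells, 1 μM compound 1.5 h at 37 °C; washed in ice-cold 1% BSA/PBS, stained 30 min at 4 °C in dark with FITC anti-human P-gp, isotype control for background; flow cytometry, gMFI normalized to DMSO. Three independent experiments.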

[7] = tested on: CEM; test: Inhibition of P-gp in vincristine-resistant human CEM cells assessed as potentiation of vincristine-induced apoptosis 1 uM measured after 48 hrs by propidium iodide staining based flow cytometry; type: cell-based
How it was run: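 VCR-R CEM, 0.125 × 10^6 per well, rested 4 h, then incubated 48 h with increasing vincristine with or without 1 μM compound; apoptosis by propidium iodide staining and flow cytometry. Three independent experiments.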

[8] = tested on: CEM; test: Effect on AKT phosphorylation at Ser473 residue in vincristine-resistant human CEM cells at 5 uM measured after 24 hrs by Western blot analysis; type: cell-based
How it was run: (§2)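 VCR-R CEM cells, 2 × 10^6 per well, seeded 4 h before 5 μM compound or DMSO for 24 h; RIPA lysis, SDS-PAGE, PVDF blotting, chemiluminescence. Probed for p-Akt (Ser473), total Akt, PARP, Bcl-xL, Mcl-1; stain-free total protein as loading control.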

[9] = tested on: CCRF-CEM; test: Effect on Bcl-XL expression in vincristine-resistant human CEM cells at 5 uM measured after 24 hrs by Western blot analysis; type: functional, cell-based; how it was run: as §2
[10] = tested on: CCRF-CEM; test: Effect on MCL1 expression in vincristine-resistant human CEM cells at 5 uM measured after 24 hrs by Western blot analysis; type: functional, cell-based; how it was run: as §2
[11] = tested on: CCRF-CEM; test: Induction of apoptosis in vincristine-resistant human CEM cells assessed as increase in PARP cleavage at 5 uM measured after 24 hrs by Western blot analysis; type: functional, cell-based; how it was run: as §2
[12] = tested on: CCRF-CEM; test: Induction of mitochondrial membrane disruption in vincristine-resistant human CEM cells at 5 uM measured after 24 hrs by JC-1 dye based flow cytometric analysis; type: functional, cell-based
How it was run: (§3)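 Cells (HepG2 adhered overnight; VCR-R CEM seeded 4 h before) treated with DMSO or 5 μM for 24 h; JC-1 (1 μg/mL) 1 h before harvest, PBS wash, flow cytometry; green shift read as loss of ΔΨm. CCCP (100 μM, 1 h) positive control; elacridar (5 μM) present for CEM staining.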

[13] = tested on: HepG2; test: Induction of apoptosis in human HepG2 cells assessed as increase in PARP cleavage at 5 uM measured after 24 hrs by Western blot analysis; type: functional, cell-based
How it was run: (§4)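 HepG2, 0.5 × 10^6 per well, adhered overnight, then DMSO or 5 μM compound; RIPA lysates immunoblotted by SDS-PAGE/PVDF with chemiluminescent detection.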

[14] = tested on: HepG2; test: Induction of mitochondrial membrane disruption in human HepG2 cells at 5 uM measured after 24 hrs by JC-1 dye based flow cytometric analysis; type: functional, cell-based; how it was run: as §3
[15] = tested on: HepaRG; test: Cytotoxicity against human HepaRG cells overexpressing EGFP-CYP3A4 assessed as reduction in cell viability at 10 uM measured after 24 hrs by propidium iodide staining based flow cytometry; type: ADME
How it was run: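 HepaRG cells, differentiated, transiently transfected with pcDNA3-CYP3A4-EGFP or empty vector 16 h before stimulation; 10 μM compound for 24 h. Propidium iodide (5 μg/mL in PBS) staining, flow cytometry without FSC/SSC gating; specific cell death = % dead (treated) − % dead (control). Three independent experiments.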

[16] = tested on: HUVEC; test: Cytotoxicity against HUVEC assessed as reduction in cell viability at 1 to 10 uM measured after 24 hrs by Celltiter-blue cell viability assay; type: cell-based; settings: human, dose 1-10 µM
How it was run: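 HUVECs seeded, adhered overnight, exposed 24 h to 1, 5 and 10 μM; CellTiter-Blue viability normalized to vehicle control; three independent experiments.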

[17] = Cytotoxicity against human PBMC assessed as reduction in cell viability at 1 to 10 uM measured after 48 hrs by propidium iodide staining based flow cytometry
[18] = tested on: HepG2; test: Inhibition of AKT phosphorylation at Ser473 residue in human HepG2 cells at 5 uM measured after 24 hrs by Western blot analysis; type: cell-based; how it was run: as §4
[19] = tested on: HepG2; test: Induction of apoptosis in human HepG2 cells assessed as reduction in Bcl-xl expression at 5 uM measured after 24 hrs by Western blot analysis; type: functional, cell-based; how it was run: as §4
[20] = tested on: HepG2; test: Induction of apoptosis in human HepG2 cells assessed as reduction in Mcl-1 expression at 5 uM measured after 24 hrs by Western blot analysis; type: functional, cell-based; how it was run: as §4

COc1cc2c3cc1Oc1c(OC)c(OC)cc4c1C(Cc1ccc(Cl)c(c1)Oc1ccc(cc1)CC3N(C)CC2)N(C)CC4 (mixture of isomers) [listing 1 of 2 here]
4.8 µM: IC50 [3]
Toxic: Activity [1] | Activity [2]

COc1cc2c3cc1Oc1c(OC)c(OC)cc4c1C(Cc1ccc(Cl)c(c1)Oc1ccc(cc1)CC3N(C)CC2)N(C)CC4 (mixture of isomers) [listing 2 of 2 here]
active: Activity [4] | inhibition [5] | inhibition [7] | Activity [11] | Activity [12]
inactive: Activity [6] | Activity [8] | Activity [9] | Activity [10] | Activity [13] | Activity [14]

COc1cc2c3cc1Oc1c(OC)c(OC)cc4c1C(Cc1ccc(Cl)c(c1)Oc1ccc(cc1)CC3N(C)CC2)N(C)CC4 (racemic)
Toxic: Activity [15]

COc1cc2c3cc1Oc1c(OC)c(OC)cc4c1C(CCCCOc1ccc(cc1)CC3N(C)CC2)N(C)CC4 (racemic)
Toxic: Activity [15]

COc1cc2c3cc1Oc1c(OC)c(OC)cc4c1C(Cc1ccc(OC(F)(F)F)c(c1)Oc1ccc(cc1)CC3N(C)CC2)N(C)CC4 (racemic; form 1) [listing 1 of 2 here]
Toxic: Activity [1] | Activity [2] | Activity [16] | Activity [17]

COc1cc2c3cc1Oc1c(OC)c(OC)cc4c1C(Cc1cc(cs1)Oc1ccc(cc1)CC3N(C)CC2)N(C)CC4 (racemic; form 1) [listing 1 of 2 here]
Toxic: Activity [16] | Activity [17]

COc1cc2c3cc1Oc1c(OC)c(OC)cc4c1C(Cc1cc(cs1)Oc1ccc(cc1)CC3N(C)CC2)N(C)CC4 (racemic; form 1) [listing 2 of 2 here]
inactive: Activity [6] | Activity [8] | Activity [9] | Activity [10] | Activity [13] | Activity [14]
active: Activity [4] | inhibition [5] | inhibition [7] | Activity [12] | inhibition [18] | Activity [19] | Activity [20]

COc1cc2c3cc1Oc1c(OC)c(OC)cc4c1C(Cc1ccc(OC(F)(F)F)c(c1)Oc1ccc(cc1)CC3N(C)CC2)N(C)CC4 (racemic; form 1) [listing 2 of 2 here]
active: Activity [4] | inhibition [5] | inhibition [7] | Activity [11] | Activity [12]
inactive: Activity [6] | Activity [8] | Activity [9] | Activity [10] | Activity [13] | Activity [14]

COc1cc2c3cc1Oc1c(OC)c(OC)cc4c1C(Cc1cccc(c1)Oc1ccc(cc1)CC3N(C)CC2)N(C)CC4 (racemic; form 1)
inactive: Activity [6] | Activity [8] | Activity [9] | Activity [10] | Activity [12] | Activity [13] | Activity [14]
active: Activity [4] | inhibition [5] | inhibition [7] | Activity [11]

COc1cc2c3cc1Oc1c(OC)c(OC)cc4c1C(Cc1cccc(c1)Oc1ccc(cc1)CC3N(C)CC2)N(C)CC4 (racemic; form 2)
Toxic: Activity [2] | Activity [15]

COc1cc2c3cc1Oc1c(OC)c(OC)cc4c1C(Cc1ccc(OC(F)(F)F)c(c1)Oc1ccc(cc1)CC3N(C)CC2)N(C)CC4 (racemic; form 2) [listing 1 of 2 here]
Toxic: Activity [15]

COc1cc2c3cc1Oc1c(OC)c(OC)cc4c1C(Cc1cc(cs1)Oc1ccc(cc1)CC3N(C)CC2)N(C)CC4 (racemic; form 2)
Toxic: Activity [1] | Activity [2] | Activity [15]

COc1cc2c3cc1Oc1c(OC)c(OC)cc4c1C(Cc1ccc(OC(F)(F)F)c(c1)Oc1ccc(cc1)CC3N(C)CC2)N(C)CC4 (racemic; form 2) [listing 2 of 2 here]
active: Activity [4] | inhibition [5] | inhibition [7] | Activity [11] | Activity [12] | inhibition [18]
inactive: Activity [6] | Activity [8] | Activity [9] | Activity [10] | Activity [13] | Activity [14]

COc1ccc2cc1Oc1ccc(cc1)C[C@H]1c3cc(c(OC)cc3CCN1C)Oc1c(OC)c(OC)cc3c1[C@H](C2)N(C)CC3 [FANCHININ]
Toxic: Activity [1] | Activity [2] | Activity [15] | Activity [16] | Activity [17]
active: Activity [4] | inhibition [5] | inhibition [7]
inactive: Activity [6] | Activity [8] | Activity [9] | Activity [10] | Activity [12] | Activity [13] | Activity [14]
